Test results from ChEMBL document CHEMBL1157084, “Exploring the structural requirements for inhibition of the ubiquitin E3 ligase breast cancer associated protein 2 (BCA2) as a treatment for breast cancer” (J Med Chem, 2010).
Calls of active or inactive are those of the source. The rule behind the calls is not given here.

What was measured:
[1] = Antiproliferative activity against human MCF10A cells after 72 hrs by MTT assay; assay type: cell-based; settings: MCF-10A
Outline: (§1)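 Each compound run in triplicate; actives repeated in three independent experiments, IC50 read from growth curves as mean ± SD. Cells in RPMI 1640 + 10% heat-inactivated FBS (MDA-MB-231/ER also with 1 mg/mL G418; MCF10A in MEGM), 37 °C, 5% CO2, exponential phase.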

Homo sapiens [2] = species on record: Homo sapiens; assay: Inhibition of wild type human recombinant His-BCA2 autoubiquitination expressed in Escherichia coli at 5 uM after 30 mins by Western blotting in presence of human recombinant E2 UbcH5b
Outline: (§2)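 10 ng E. coli-expressed His-BCA2 preincubated 30 min at room temperature with compound (final 5 or 50 μM, DMSO stocks). Then added ATP, 1 μg ubiquitin, 20 ng rabbit E1 and 20 ng UbcH5b in Tris HCl pH 8.0 with DTT and MgCl2. Reaction 1 h at 30 °C, then SDS-PAGE on 4–20% gel and immunoblot with anti-ubiquitin antibody.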

T47D = assay: Antiproliferative activity against human T47D cells expressing BCA2 and estrogen receptor after 72 hrs by MTT assay; assay type: functional, cell-based; outline: as §1
[3] = target: E3 ubiquitin-protein ligase Mdm2 (Homo sapiens) (UniProt Q00987); assay: Inhibition of recombinant RING-E3 ligase Mdm2 autoubiquitination at 5 to 50 uM after 30 mins by Western blotting in presence of human recombinant E2 UbcH5b
Chain of E3 ubiquitin-protein ligase Mdm2 (Homo sapiens) (Q00987 whole entry, looked up): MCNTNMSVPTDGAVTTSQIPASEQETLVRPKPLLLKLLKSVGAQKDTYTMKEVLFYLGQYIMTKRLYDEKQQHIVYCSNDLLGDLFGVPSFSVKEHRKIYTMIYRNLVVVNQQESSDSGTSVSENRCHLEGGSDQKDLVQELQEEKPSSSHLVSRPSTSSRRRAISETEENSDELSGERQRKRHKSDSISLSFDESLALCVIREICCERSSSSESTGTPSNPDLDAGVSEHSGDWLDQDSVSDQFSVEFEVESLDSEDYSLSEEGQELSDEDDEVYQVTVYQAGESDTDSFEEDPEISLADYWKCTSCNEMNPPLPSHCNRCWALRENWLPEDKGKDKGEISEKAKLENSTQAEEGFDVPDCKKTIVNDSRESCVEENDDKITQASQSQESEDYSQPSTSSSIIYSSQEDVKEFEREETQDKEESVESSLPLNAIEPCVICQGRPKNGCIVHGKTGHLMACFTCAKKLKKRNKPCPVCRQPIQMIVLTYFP

MDA-MB-231 [4] = assay: Antiproliferative activity against human MDA-MB-231 cells expressing BCA2 and ERalpha after 72 hrs by MTT assay; assay type: functional, cell-based; settings: MDA-MB-231, 72 h; outline: as §1
[5] = target: T1, Aldehyde dehydrogenase 1A1 (Homo sapiens) (UniProt P00352); assay: Inhibition of ALDH1 in human K562 cells at 15 uM after 45 mins by flow cytometry based method relative to bodipy-aminoacetaldehyde; assay type: cell-based
T1 sequence (whole entry): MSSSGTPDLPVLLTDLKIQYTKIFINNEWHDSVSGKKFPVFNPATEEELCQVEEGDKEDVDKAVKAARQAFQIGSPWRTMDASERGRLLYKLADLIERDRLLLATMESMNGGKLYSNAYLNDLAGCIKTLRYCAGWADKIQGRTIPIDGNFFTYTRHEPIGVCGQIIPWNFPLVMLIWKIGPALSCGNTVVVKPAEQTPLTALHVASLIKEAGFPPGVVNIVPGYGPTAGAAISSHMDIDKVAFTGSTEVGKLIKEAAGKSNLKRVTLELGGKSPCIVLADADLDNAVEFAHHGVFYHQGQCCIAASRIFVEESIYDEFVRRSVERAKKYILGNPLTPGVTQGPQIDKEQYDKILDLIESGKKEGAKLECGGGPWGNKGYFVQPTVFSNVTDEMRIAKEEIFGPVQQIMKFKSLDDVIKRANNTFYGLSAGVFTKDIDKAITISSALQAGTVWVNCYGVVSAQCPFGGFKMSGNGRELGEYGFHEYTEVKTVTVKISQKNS

MCF7 [6] = assay: Antiproliferative activity against human MCF7 cells expressing BCA2 and estrogen receptor after 72 hrs by MTT assay; assay type: functional, cell-based; settings: MCF7, 72 h; outline: as §1
Homo sapiens [7] = species on record: Homo sapiens; assay: Inhibition of wild type human recombinant His-BCA2 autoubiquitination expressed in Escherichia coli at 50 uM after 30 mins by Western blotting in presence of human recombinant E2 UbcH5b; outline: as §2
MDA-MB-231 [8] = assay: Antiproliferative activity against BCA2 and ER deficient human MDA-MB-231 cells after 72 hrs by MTT assay; assay type: functional, cell-based; settings: MDA-MB-231, 72 h; outline: as §1
K562 = assay: Percentage of ALDH+ cells in human K562 cells at 15 uM after 45 mins by flow cytometry based method; settings: K562, 0.75 h
MCF7 [9] = assay: Antiproliferative activity against human MCF7 cells expressing BCA2 and estrogen receptor at IC50 concentration after 5 days by MTT assay in presence of 75 uM to 600 nM zinc chloride; assay type: functional, cell-based
Outline: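 MCF-7 cells (BCA2+, ER+) grown in RPMI 1640 with 10% heat-inactivated FBS, 37 °C, 5% CO2, used in exponential growth. Drug given with zinc chloride across 600 nM–75 μM for 5 days, then MTT read-out. Vehicle-treated cells without ZnCl2 or drug set as 100% growth.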

MCF7 [10] = assay: Reduction of BCA2 protein expression in human MCF7 cells at IC100 after 16 hrs by Western blotting in presence of cyclohexamide; assay type: functional, cell-based
MCF7 [11] = assay: Reduction of BCA2 protein expression in human MCF7 cells at IC100 after 16 hrs by Western blotting; assay type: functional, cell-based
MCF7 [12] = assay: Reduction of BCA2 protein expression in human MCF7 cells at IC100 after 16 hrs by Western blotting in presence of MG132; assay type: functional, cell-based
MCF7 [13] = assay: Reduction of BCA2 protein expression in human MCF7 cells at IC100 after 16 hrs by Western blotting in presence of cyclohexamide and MG132; assay type: functional, cell-based

| IC50 (T47D) [nM] | IC50 (MDA-MB-231 [4]) [nM] | IC50 (MCF7 [6]) [nM] | IC50 (MDA-MB-231 [8]) [µM] | Structure (SMILES) | IC50 [1] [µM] | Activity (Homo sapiens [2]) | Activity [3] | inhibition [5] [%] | Activity (Homo sapiens [7]) | ALDH+ cells (%) at 15 µM (K562) [%] | Activity (MCF7 [9]) | Activity (MCF7 [10]) | Activity (MCF7 [11]) | Activity (MCF7 [12]) | Activity (MCF7 [13]) |
| --- | --- | --- | --- | --- | --- | --- | --- | --- | --- | --- | --- | --- | --- | --- | --- |
| 300 | 2750 | 500 |  | CCN(CC)C(=S)SSCCO | > 10 | inactive | inactive | 8.6 | Active |  |  |  |  |  |  |
| 350 | 390 | 650 | 8 | CCCCSSC(=S)N1CCCCC1 | > 10 |  |  |  |  |  |  |  |  |  |  |
| 250 | 2300 | 600 | 6.7 | S=C(SSC1CCCCC1)N1CCCCC1 | > 10 |  |  |  |  |  |  |  |  |  |  |
| 1350 | 250 | 1400 | 4.7 | S=C(SSC1CCCCC1)N1CCCC1 | > 10 |  |  |  |  |  |  |  |  |  |  |
|  |  |  |  | Cc1cc(C)n2c1C=C1C=CC(CCC(=O)NCC=O)=[N+]1[B-]2(F)F |  |  |  | 0 |  | 40.4 |  |  |  |  |  |
| 150 | 550 | 500 | 6.3 | CCN(CC)C(=S)SSc1ccc(C(=O)O)cc1 | > 10 |  |  |  |  |  |  |  |  |  |  |
| 200 | 2100 | 450 | 6 | CCC(C)SSC(=S)N(CC)CC (stereo unspecified) | > 10 |  |  |  |  |  |  |  |  |  |  |
| 330 | 290 | 350 | 3 | CN1CCN(C(=S)SSC(=S)N2CCN(C)CC2)CC1 | > 10 |  |  |  |  |  |  |  |  |  |  |
| 170 | 320 | 100 | > 10 | CCN(CC)C(=S)SSC(=S)N(CC)CC | 10 | inactive | inactive | 57.3 | Active | 17.3 | inactive |  |  |  |  |
| 150 | 300 | 400 | 7.4 | CCCCSSC(=S)N(CC)CC [BUTYL DIETHYLCARBAMO(DITHIOPEROXO)THIOATE] | > 10 |  |  |  |  |  |  |  |  |  |  |
| 180 | 280 | 300 | 0.96 | CCN(CC)C(=S)SSC1CCCCC1 [CYCLOHEXYL DIETHYLCARBAMO(DITHIOPEROXO)THIOATE] | > 10 |  |  |  |  |  |  |  |  |  |  |
| > 10000 | > 10000 | > 10000 | > 10 | C1CN(SSN2CCOCC2)CCO1 [DITHIODIMORPHOLINE] | > 10 |  |  |  |  |  |  |  |  |  |  |
| 230 | 250 | 390 | 0.96 | CCN(CC)C(=S)SSC(C)C [ISOPROPYL DIETHYLCARBAMO(DITHIOPEROXO)THIOATE] | > 10 |  |  |  |  |  |  |  |  |  |  |

| Structure (SMILES) | IC50 (T47D) [nM] | IC50 (MDA-MB-231 [4]) [nM] | IC50 (MCF7 [6]) [nM] | IC50 (MDA-MB-231 [8]) [µM] | IC50 [1] [µM] | Activity (Homo sapiens [2]) | Activity [3] | inhibition [5] [%] | Activity (Homo sapiens [7]) | ALDH+ cells (%) at 15 µM (K562) [%] | Activity (MCF7 [9]) | Activity (MCF7 [10]) | Activity (MCF7 [11]) | Activity (MCF7 [12]) | Activity (MCF7 [13]) |
| --- | --- | --- | --- | --- | --- | --- | --- | --- | --- | --- | --- | --- | --- | --- | --- |
| S=C(SSC(=S)N1CCCCC1)N1CCCCC1 [BIS(PIPERIDINYLTHIOCARBONYL)DISULFIDE] | 270 | 590 | 30 | > 10 | > 10 | inactive | inactive | 79.5 | Active | 8.3 | inactive | Active | Active | Active | Active |
| S=C(SSC(=S)N1CCCC1)N1CCCC1 [BIS(PYRROLIDINYLTHIOCARBONYL)DISULFIDE] | 280 | 250 | 380 | > 10 | > 10 | inactive | inactive | 3.4 | Active | 39 |  |  |  |  |  |
| CCCCCCSSC(=S)N(CC)CC [DIETHYLCARBAMO(DITHIOPEROXO)THIOATE] | 230 | 350 | 430 | > 10 | > 10 | inactive | inactive | 9.8 | Active | 36.5 | inactive | Active | Active | Active | Active |
